The nature of data set [1]: Photostability of the compound in DMF at 3916 +/- 0.158 10^-5mol/L measured up to 240 mins in presence of UV-light by UV-vis spectrophotometric analysis. The note with it: 4 h.
Data set [2] is described as follows: Photostability of the compound in DMF at 4089 +/- 0.164 10^-5mol/L measured up to 240 mins in presence of UV-light by UV-vis spectrophotometric analysis. The conditions noted are these: 4 h.
Data set [3] is described as follows: Photostability of the compound in DMF at 5242 +/- 0.209 10^-5mol/L measured up to 240 mins in presence of UV-light by UV-vis spectrophotometric analysis. The note with it: 4 h.
The nature of data set [4]: Cytotoxicity against human HT-29 cells after 24 hrs by MTS assay. Type of data set: functional, cell-based. The note with it: HT-29, 24 h. A digest of the protocol:
(§1)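 Cells were exposed for 24 h to compound diluted 1:10, 1:100, 1:1000 and 1:10,000 from a 4 mg/ml DMSO stock; untreated controls were grown in non-modified medium. MTS was added for 2 h at 37 °C under 5% CO2, and absorbance was read at 490 nm. Viability is expressed as % of untreated control, averaged over three independent assays. EC50 or IC50 values were calculated from the plotted data.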
(Formazan colour is commonly taken as a measure of viable cells.)

Data set [5] is described as follows: Photostability of the compound in DMF at 2275 +/- 0.091 10^-5mol/L measured up to 240 mins in presence of UV-light by UV-vis spectrophotometric analysis. The conditions noted are these: 4 h.
A short description of data set [6]: Photostability of the compound in DMF at 2185 +/- 0.087 10^-5mol/L measured up to 240 mins in presence of UV-light by UV-vis spectrophotometric analysis. The conditions noted are these: 4 h.
Data set [7] in a line: Cytotoxicity against human MDA-MB-231 cells after 24 hrs by MTS assay. Format: functional, cell-based. The note with it: MDA-MB-231, 24 h. In a few lines: as §1
Data set [8] can be described thus: Cytotoxicity against human HepG2 cells after 24 hrs by MTS assay. Type of data set: functional, cell-based. The note with it: HepG2, 24 h. A digest of the protocol:
as §1

The nature of data set [9]: Cytotoxicity against human HeLa cells after 24 hrs by MTS assay. Type of data set: functional, cell-based. In a few lines: as §1
Data set [10] is described as follows: Cytotoxicity against human LEP-3 cells after 24 hrs by MTS assay. Format: toxicity, cell-based. A digest of the protocol: as §1
Data set [11] is described as follows: Antiproliferative activity against human MDA-MB-231 cells after 24 hrs by MTS assay. Format: functional, cell-based. The note with it: MDA-MB-231, 24 h. A digest of the protocol: as §1
A short description of data set [12]: Antiproliferative activity against human HeLa cells after 24 hrs by MTS assay. Type of data set: functional, cell-based. A digest of the protocol:
as §1

A further data set deals with HT-29. Briefly: Ratio of IC50 for human LEP-3 cells to IC50 for human HT-29 cells.
The nature of data set [13]: Antiproliferative activity against human HT-29 cells after 24 hrs by MTS assay. The conditions noted are these: HT-29, 24 h. Type of data set: functional, cell-based. In a few lines: as §1
Data set [14] is described as follows: Photostability of the compound in DMF assessed as drug degradation at 3128 +/- 0.125 10^-5mol/L measured after 240 mins in presence of UV-light by UV-vis spectrophotometric analysis. The note with it: DMF solution under UV light; read-out: Drug degradation. Format: physicochemical.
Data set [15] in a line: Antiproliferative activity against human LEP-3 cells after 24 hrs by MTS assay. The conditions noted are these: LEP-3, 24 h. Format: cell-based. A digest of the protocol: as §1
Data set [16] in a line: Antiproliferative activity against human HepG2 cells after 24 hrs by MTS assay. Type of data set: functional, cell-based. The note with it: HepG2, 24 h. A digest of the protocol:
as §1

Take `CCNc1nnc(CSc2nc3sc(C)c(C)c3c(=O)n2CC)s1`: the Stability result in data set [1], in data set [2], in data set [3], in data set [5] and in data set [6] was “Stable” each time. Also, the IC50 in [4] is 3.58 µM; in data set [7] it was 9400 nM; in data set [8], 0.99 µM; in [9] it was 7.42 µM. In data set [10], this compound came in with an IC50 at 24 h of 191000 nM.

In the case of `CCNc1nnc(CSc2nc3sc4c(c3c(=O)n2CC)CCCC4)s1`, the Stability entry in data set [1], in data set [2], in [3], in data set [5] and in data set [6] was “Stable” in each case. The values for the IC50 in [4] and in data set [8] were 0.001 µM and 9.8 µM, respectively. For the same compound, the EC50 was found to be 0.001 µM in data set [11] and 9.28 µM in data set [12]. Moreover, the “Ratio IC50” value in the data set with HT-29 is on record as 100. Moreover, the IC50 at 24 h in [10] was 9770 nM.

With `CCNC(=S)NNC(=O)CSc1nc2sc(C)c(C)c2c(=O)n1CC`, the EC50 worked out at 8.86 µM in data set [11], 85 nM in data set [13] and 0.43 µM in [12]. The degraded at 4 h in data set [14] stood at 30%. Besides, in data set [10], 10 nM corresponded to half-maximal inhibition (IC50 at 24 h).

On to `CCNc1nnc(CSc2nc3sc(C(=O)OCC)c(C)c3c(=O)n2CC)s1`, for which the Stability entry in data set [1], in [2], in data set [3], in data set [5] and in data set [6] was “Stable” each time. Besides, the IC50 in data set [4] amounted to 9.12 µM; in data set [7], 2130 nM; in data set [8], 9.51 µM; in data set [9], 0.83 µM. Further, half-maximal inhibition in [10] (IC50 at 24 h) required 89 nM.

`CCNC(=S)NNC(=O)CSc1nc2sc3c(c2c(=O)n1CC)CCCC3`: the Stability entry in data set [1], in data set [2], in data set [3], in [5] and in data set [6] was “Stable” each time. Besides, the EC50 in data set [15] worked out at 8.25 µM; in data set [11], 9.33 µM; in data set [13] it was 1130 nM; in [12], 7.97 µM; in data set [16], 2720 nM.

Regarding `CCNC(=S)NNC(=O)CSc1nc2sc(C(=O)OCC)c(C)c2c(=O)n1CC`, the Stability result in data set [1], in [2], in data set [3], in [5] and in data set [6] was “Stable” in each case. Further, the IC50 in [4] turned out to be 7.38 µM; in data set [7] it was 0.231 nM; in data set [8], 8.71 µM; in [9], 8.71 µM. Moreover, in data set [10], the IC50 at 24 h was determined as 800 nM.

The IC50 is the point on the concentration scale where inhibition reaches its midpoint. A lower IC50 goes with greater potency. As usually defined, the EC50 is the concentration that produces a half-maximal response. A higher EC50 goes with weaker potency.

The record behind these values is ChEMBL document CHEMBL3872203, “Synthesis, anticancer activity and photostability of novel 3-ethyl-2-mercapto-thieno[2,3-d]pyrimidin-4(3H)-ones” (Eur J Med Chem, 2016).
